The text below walks through data of ChEMBL document CHEMBL1154986, “New anti-malarial phenylpropanoid conjugated iridoids from Morinda morindoides” (Bioorg Med Chem Lett, 2010).

The subject of one data set is Plasmodium falciparum. The experiment in a line: Antimalarial activity against cycloguanil-resistant Plasmodium falciparum CDC1 assessed as inhibition of ring stage parasitaemia after 48 hrs by Giemsa staining. Format: functional, organism-based. The settings on record: CDC1, 48 h. The gist of the method: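 Sorbitol-synchronized ring-stage culture (0.5% parasitemia, 4% hematocrit type O human RBC) in RPMI 1640 with 10% heat-inactivated type O human serum, HEPES, glutamine, NaHCO3, hypoxanthine, gentamycin; 5% CO2/5% O2/90% N2, 37 °C. Samples from DMSO stock diluted in medium, 1% DMSO final; 48 h. Proliferation counted on Giemsa thin films, 10,000 erythrocytes per film, triplicate. Quinine as control.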

Data set [1] is described as follows: Cytotoxicity against human KB-3-1 cells at 150 uM after 72 hrs by MTT assay. Format: cell-based. As to conditions: read-out: GI.
Data set [2] in a line: Cytotoxicity against human KB-3-1 cells after 72 hrs by MTT assay. As to conditions: KB 3-1, 72 h. In kind it is cell-based. The gist of the method:
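KB-3-1 cells grown in RPMI 1640 with 10% newborn calf serum, glutamine, kanamycin, 5% CO2, 37 °C. 1.0 × 10^4 cells per well, then sample added in medium containing 2% DMSO; 72 h at 37 °C. MTT (2 mg/mL in PBS) added afterwards; growth inhibition from absorbance at 540 nm. Mitomycin C as positive control.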
(Formazan colour is commonly taken as a measure of viable cells.)

≈ marks a conversion by molar mass, not a printed value.

The IC50 is the point on the concentration scale where inhibition reaches its midpoint. Usually IC90 stands for the point of the concentration-response curve where the effect stands at 90%.

As to `COC(=O)C1=CO[C@@H](O[C@@H]2O[C@H](CO)[C@@H](O)[C@H](O)[C@H]2O)[C@H]2[C@@H]1C=C[C@@]21C=C([C@H](O)c2ccc(O)c(OC)c2)C(=O)O1`, in the data set with Plasmodium falciparum, the IC50 amounted to 21900 nM. Moreover, the inhibition at 72 h, 150 µM in data set [1] was 13.1%.
Taken in the same sequence, the figures for `COC(=O)C1=CO[C@@H](O[C@@H]2O[C@H](COC(C)=O)[C@@H](O)[C@H](O)[C@H]2O)[C@H]2[C@@H]1C=C[C@@]21C=C([C@H](O)c2ccc(O)c(OC)c2)C(=O)O1` were 100 nM and 9.3%.
Consider `COC(=O)C1=CO[C@@H](O[C@@H]2O[C@H](CO)[C@@H](O)[C@H](O)[C@H]2O)[C@H]2[C@@H]1C=C[C@@]21C=C([C@H](O)c2ccc(O)cc2)C(=O)O1`, for which, in the data set on Plasmodium falciparum, the IC50 was 800 nM. In data set [1], the inhibition at 72 h, 150 µM turned out to be 13.4%.
Take `COC(=O)C1=CO[C@@H](O[C@@H]2O[C@H](CO)[C@@H](O)[C@H](O)[C@H]2O)[C@H]2[C@@H]1C=C[C@@]21C=C(C(=O)c2ccc(O)c(OC)c2)C(=O)O1` [DEHYDROMETHOXYGAERTNEROSIDE]: in the data set with Plasmodium falciparum, the 50% inhibitory concentration (IC50) came out at 40 nM. Moreover, in data set [1], the inhibition at 72 h, 150 µM stood at 6.1%.
As to `COC(=O)C1=CO[C@@H](O[C@@H]2O[C@H](COC(C)=O)[C@@H](O)[C@H](O)[C@H]2O)[C@H]2[C@@H]1C=C[C@@]21C=C([C@H](O)c2ccc(O)cc2)C(=O)O1`, the half-maximal inhibitory concentration (IC50) with Plasmodium falciparum was 4100 nM. Besides, the inhibition at 72 h, 150 µM in data set [1] was 4.3%.
Take `C=C[C@H]1CN2CC[C@H]1C[C@H]2[C@H](O)c1ccnc2ccc(OC)cc12` [QUININE]: in the data set with Plasmodium falciparum, the IC50 is 0.04 µg/mL and the 90% effect concentration (IC90) worked out at 0.09 µg/mL (≈ 0.277 µM).
The compound `CO[C@@]12[C@H](COC(N)=O)C3=C(C(=O)C(C)=C(N)C3=O)N1C[C@@H]1N[C@@H]12` [MITOMYCIN] had an IC50 in data set [2] of 0.1 µg/mL (≈ 0.299 µM).
